Source: ChEMBL document CHEMBL3091376, “Design, synthesis and in vitro anticancer evaluation of 4,6-diamino-1,3,5-triazine-2-carbohydrazides and -carboxamides” (Bioorg Med Chem Lett, 2013)
Structures can show the parent of a compound that is named as a salt. Peptide text beside a SMILES is read from it. * marks the point of attachment. Cbz = O=C(OCc1ccccc1)*

Legend:
[1] = Growth inhibition of human MCF10A cells after 72 hrs by CellTiter-Blue assay; assay type: cell-based; conditions: MCF-10A
Summary of the method: (§1)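 CellTiter-Blue viability assay after 72 h exposure to test compound. IC50 (μM) reported as the mean of triplicates with standard deviation. Some values are approximate owing to low solubility in medium.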

MCF7 = test: Growth inhibition of human MCF7 cells after 72 hrs by CellTiter-Blue assay; assay type: functional, cell-based; conditions: MCF7, 72 h; summary of the method: as §1
MDA-MB-231 = test: Growth inhibition of human MDA-MB-231 cells after 72 hrs by CellTiter-Blue assay; assay type: functional, cell-based; conditions: MDA-MB-231, 72 h; summary of the method: as §1

IC50 (MCF7) [µM]	IC50 (MDA-MB-231) [µM]	Structure (SMILES)	IC50 [1] [µM]
–	–	COc1cccc2c1C(=O)c1c(O)c3c(c(O)c1C2=O)C[C@@](O)(C(=O)CO)C[C@@H]3O[C@H]1C[C@H](N)[C@H](O)[C@H](C)O1 [DOXORUBICIN HYDROCHLORIDE]	1.11
0.13	0.18	CC(C)C[C@@H](C=O)NC(=O)[C@H](CC(C)C)NC(=O)[C@H](CC(C)C)NC(=O)OCc1ccccc1 [MG-132] (Cbz-Leu-Leu-Leu-aldehyde)	0.29
